Measured values published in ChEMBL document CHEMBL1671834, “Novel 3-aryl indoles as progesterone receptor antagonists for uterine fibroids” (ACS Med Chem Lett, 2011).

Columns and labels:
Glucocorticoid receptor = target: T1, Glucocorticoid receptor (Homo sapiens, UniProt P04150); test: Displacement of [3H]methyltrienolone from human glucocorticoid receptor expressed in HEK293 cells; type: cell-based
T1 sequence (P04150 whole entry): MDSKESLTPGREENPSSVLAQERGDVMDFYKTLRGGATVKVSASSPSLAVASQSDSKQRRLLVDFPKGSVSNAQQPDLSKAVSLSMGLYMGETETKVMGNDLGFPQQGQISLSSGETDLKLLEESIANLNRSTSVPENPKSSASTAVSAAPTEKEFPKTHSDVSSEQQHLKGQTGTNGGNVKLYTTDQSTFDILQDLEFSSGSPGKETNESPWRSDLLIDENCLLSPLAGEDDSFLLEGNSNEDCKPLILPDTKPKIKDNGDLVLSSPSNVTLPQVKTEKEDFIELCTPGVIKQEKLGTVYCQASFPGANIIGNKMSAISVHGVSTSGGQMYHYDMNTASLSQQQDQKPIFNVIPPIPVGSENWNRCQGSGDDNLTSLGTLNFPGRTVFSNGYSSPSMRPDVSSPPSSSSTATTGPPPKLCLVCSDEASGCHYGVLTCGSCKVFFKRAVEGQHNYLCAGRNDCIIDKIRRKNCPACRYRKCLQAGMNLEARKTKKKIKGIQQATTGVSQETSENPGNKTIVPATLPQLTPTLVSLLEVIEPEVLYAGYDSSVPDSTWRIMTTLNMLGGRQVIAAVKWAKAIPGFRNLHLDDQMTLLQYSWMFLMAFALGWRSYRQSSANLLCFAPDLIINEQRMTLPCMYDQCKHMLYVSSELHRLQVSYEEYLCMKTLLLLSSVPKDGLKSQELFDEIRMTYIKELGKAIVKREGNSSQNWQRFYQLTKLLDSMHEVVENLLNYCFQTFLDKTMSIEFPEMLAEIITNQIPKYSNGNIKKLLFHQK

[1] = target: T2, Mineralocorticoid receptor (Homo sapiens) (UniProt P08235); test: Antagonist activity at human mineralocorticoid receptor expressed in HEK293 cells assessed as inhibition of […]-induced transcriptional activity by GRE-driven luciferase reporter gene assay relative to untreated control; type: functional, cell-based; parameters: concentration or dose not given beside the values; conditions: concentration not given here
T2 sequence (whole entry): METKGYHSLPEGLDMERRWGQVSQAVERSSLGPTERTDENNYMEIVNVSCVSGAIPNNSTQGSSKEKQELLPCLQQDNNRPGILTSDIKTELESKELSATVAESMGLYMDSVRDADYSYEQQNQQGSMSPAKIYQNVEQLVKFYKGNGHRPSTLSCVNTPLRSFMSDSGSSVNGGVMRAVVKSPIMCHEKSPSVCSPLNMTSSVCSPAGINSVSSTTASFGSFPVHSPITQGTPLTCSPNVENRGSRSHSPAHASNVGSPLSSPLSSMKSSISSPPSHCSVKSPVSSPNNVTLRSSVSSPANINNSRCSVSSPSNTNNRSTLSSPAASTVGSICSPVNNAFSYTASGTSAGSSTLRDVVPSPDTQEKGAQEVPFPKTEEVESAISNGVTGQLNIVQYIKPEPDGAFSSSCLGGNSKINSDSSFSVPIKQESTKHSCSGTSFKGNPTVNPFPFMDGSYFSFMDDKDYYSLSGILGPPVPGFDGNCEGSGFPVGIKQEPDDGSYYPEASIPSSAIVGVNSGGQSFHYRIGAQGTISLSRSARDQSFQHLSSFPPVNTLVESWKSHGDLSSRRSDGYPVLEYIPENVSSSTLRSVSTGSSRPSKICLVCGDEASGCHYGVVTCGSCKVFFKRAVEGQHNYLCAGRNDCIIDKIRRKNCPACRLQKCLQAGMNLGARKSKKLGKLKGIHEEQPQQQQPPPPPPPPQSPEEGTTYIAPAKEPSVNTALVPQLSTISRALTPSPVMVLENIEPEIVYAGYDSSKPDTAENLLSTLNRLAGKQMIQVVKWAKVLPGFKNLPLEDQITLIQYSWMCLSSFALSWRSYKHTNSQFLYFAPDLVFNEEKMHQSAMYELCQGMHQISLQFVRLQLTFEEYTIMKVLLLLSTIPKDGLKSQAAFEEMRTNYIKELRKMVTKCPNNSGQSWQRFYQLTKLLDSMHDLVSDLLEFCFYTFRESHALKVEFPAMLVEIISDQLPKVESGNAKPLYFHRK
Summary of the method: (§1)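 Transcription assay in HEK293 cells cotransfected with full-length human receptor. Values are geometric means of at least duplicate determinations.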

Progesterone receptor [2] = target: T3, Progesterone receptor (Homo sapiens, UniProt P06401); test: Antagonist activity at human progesterone receptor expressed in HEK293 cells assessed as inhibition of […]-induced transcriptional activity by GRE-driven luciferase reporter gene assay; type: functional, cell-based; summary of the method: as §1
T3 sequence (P06401 whole entry): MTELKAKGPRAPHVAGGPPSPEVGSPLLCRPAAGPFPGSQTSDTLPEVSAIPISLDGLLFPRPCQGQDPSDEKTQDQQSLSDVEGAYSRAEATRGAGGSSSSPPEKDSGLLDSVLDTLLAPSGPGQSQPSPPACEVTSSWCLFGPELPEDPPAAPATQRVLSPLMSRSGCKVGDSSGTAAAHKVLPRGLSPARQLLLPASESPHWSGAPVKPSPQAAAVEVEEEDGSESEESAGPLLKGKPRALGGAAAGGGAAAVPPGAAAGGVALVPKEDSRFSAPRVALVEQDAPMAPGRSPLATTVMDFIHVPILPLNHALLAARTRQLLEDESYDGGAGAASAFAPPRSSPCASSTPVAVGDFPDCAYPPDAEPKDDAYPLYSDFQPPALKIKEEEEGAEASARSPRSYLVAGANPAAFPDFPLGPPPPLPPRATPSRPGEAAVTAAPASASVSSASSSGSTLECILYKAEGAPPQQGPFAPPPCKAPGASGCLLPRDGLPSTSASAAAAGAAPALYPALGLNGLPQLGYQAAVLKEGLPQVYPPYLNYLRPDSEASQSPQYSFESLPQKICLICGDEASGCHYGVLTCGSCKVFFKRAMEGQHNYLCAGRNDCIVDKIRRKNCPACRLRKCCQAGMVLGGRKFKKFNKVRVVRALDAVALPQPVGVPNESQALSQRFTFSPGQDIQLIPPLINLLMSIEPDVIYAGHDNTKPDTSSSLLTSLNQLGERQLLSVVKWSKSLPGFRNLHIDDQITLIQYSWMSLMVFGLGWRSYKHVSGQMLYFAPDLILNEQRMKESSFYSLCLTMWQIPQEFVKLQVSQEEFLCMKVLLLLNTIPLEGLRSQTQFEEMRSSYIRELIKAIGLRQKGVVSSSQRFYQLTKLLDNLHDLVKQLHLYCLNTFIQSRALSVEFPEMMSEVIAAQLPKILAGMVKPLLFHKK

[3] = target: T4, Mineralocorticoid receptor (Homo sapiens, UniProt P08235); test: Antagonist activity at human mineralocorticoid receptor expressed in HEK293 cells assessed as inhibition of […]-induced transcriptional activity by GRE-driven luciferase reporter gene assay; type: functional, cell-based; summary of the method: as §1
T4 sequence (P08235 whole entry): T2 sequence (whole entry)

Progesterone receptor [4] = target: T3, Progesterone receptor; test: Displacement of [3H]methyltrienolone from human progesterone receptor expressed in HEK293 cells; type: cell-based
Summary of the method: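 Competitive binding to recombinant full-length human receptors against tritium-labelled standards. Values are geometric means of at least duplicate determinations.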

Ki (Glucocorticoid receptor) [nM] | inhibition [1] [%] | IC50 (Progesterone receptor [2]) [nM] | IC50 [3] [µM] | Ki (Progesterone receptor [4]) [nM] | Structure (SMILES)
> 4290 | -2.2 | 485 | > 10 | 28 | Cn1cc(-c2ccc(C#N)cc2)c2ccc(NS(C)(=O)=O)cc21
977 | 35.8 | 7.28 | 2.42 | 1.45 | COc1cc(-c2cn(C(C)C)c3cc(NS(C)(=O)=O)ccc23)ccc1C#N
780 | 39.2 | 9.92 | > 10 | 0.834 | CC[C@@H](C)n1cc(-c2ccc(C#N)cc2)c2ccc(NS(C)(=O)=O)cc21
1860 | 43.4 | 3.89 | 9.8 | 0.32 | CC[C@H](C)n1cc(-c2ccc(C#N)cc2)c2ccc(NS(C)(=O)=O)cc21
6.39 | 76.3 | 765 | 0.0641 | 454 | CC(c1ccc(F)cc1)(c1c[nH]c2c(NS(C)(=O)=O)cccc12)C1CC1 (stereo not given)
1530 | 36.6 | 6.81 | > 10 | 0.795 | CC(C)n1cc(-c2ccc(C#N)cc2)c2ccc(NS(C)(=O)=O)cc21
50.2 | 40.8 | 3720 | > 10 | 478 | COc1ccc(C(c2ccccc2)c2c[nH]c3ccccc23)cc1 (stereo not given)
927 | 23.8 | 12.6 | > 10 | 4.23 | CCn1cc(-c2ccc(C#N)cc2)c2ccc(NS(C)(=O)=O)cc21
157 | 56 | 3.38 | > 10 | 0.298 | Cc1cc(-c2cn(C(C)C)c3cc(NS(C)(=O)=O)ccc23)ccc1C#N
523 | 50.2 | 2.29 | 8.15 | 0.214 | CC(C)n1cc(-c2ccc(C#N)c(F)c2)c2ccc(NS(C)(=O)=O)cc21
